# Yeast lifespan up: extends the lifespan of yeast. S. cerevisiae growth with nicotinamide, OD615; deaD strain in restrictive glucose medium. actives 0.68% (n = 130,000). AID 775. inhibition of the nicotinamide effect, % at 10 µM;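 active = inhibition above a set limit, placed 3 SD over the median of all compounds, cut at about 26% in these data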;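 also: 0% = nicotinamide-treated wells and 100% = cells grown without nicotinamide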
#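 Assay system: DeaD-strain S. cerevisiae. Medium: CSMM-D glucose medium, restrictive. Reagent: nicotinamide, 1.5 mM, co-present with compound. Compound: 10 µM single point, 0.25% DMSO. Schedule: culture preincubation 4 h, compound exposure 48 h, both 30 °C. Detection: absorbance at 615 nm.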
# PostGolgi yeast: growth inhibition of a yeast mutant, post-Golgi transport screen; post-Golgi transport phenotypic cell assay; actives 0.9% (n = 98,000); inhibition, % at 10 µM;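 also: yeast cells grown in 1536-well plates; yeast grown about 18 h at 30C before absorbance read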
# PostGolgi ctrl: inhibits growth of the yeast control strain | efflux-deficient yeast background strain, growth absorbance A615, 16 h | inhibition, % at 10 µM | actives 5% (n = 98,000)
# BB579 growth dn: chemicals that inhibit yeast BB579 growth in restrictive medium (lifespan-shortening candidates); S. cerevisiae BB579 growth, OD615, 48 h; actives 0.51% (n = 140,000); inhibition, % at 10 µM;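 active = inhibition above a set limit, 3 SD over the mean compound inhibition, cut at about 44% in these data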
#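 Assay system – yeast BB579 (DeaD) · Dosing – single compound dose of 10 µM, 0.25% DMSO final · Detection – OD615 turbidity measurement · Buffer or medium – CSMM-D restrictive synthetic medium containing dextrose (glucose) · Benchmarks – positive control amphotericin B 10 µg/mL · Incubation – 48 h exposure, 30 °C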
# * = called active by the depositor; . = no result given. Many of the other results were omitted from the sample, so hits are more common in it than they were. Rule as the data show it, unless noted: active = inhibition above about 30%; inactive = the rest.
SMILES,Yeast lifespan up,PostGolgi yeast,PostGolgi ctrl,BB579 growth dn
Cn1c(N)c(C(=O)c2ccc(F)cc2F)c(=O)n(C)c1=O,40.4*,.,.,-19.6
CN(C)CCCNC(=O)c1ccccn1,-16.1,7.1,9.6,-43.5
O=C1c2ccccc2C(=O)C12OC2c1ccc(Cl)cc1 (centres undefined),19.9,.,.,-40.6
c1ccc(-c2n[nH]c3c2CCC3)cc1,-7.0,-5.6,5.2,12.2
CCn1c(SCc2ccc(C#N)cc2)nnc1-c1ccc(S(=O)(=O)N2CCCCC2)cc1,-23.8,10.6,43.0*,-17.6
Cc1cc(C)n(-c2ccc(Cl)c(C(=O)Nc3cc(C(F)(F)F)ccc3Cl)n2)n1,-1.9,.,.,0.9
CCCC(c1nnnn1CS(=O)(=O)c1ccc(C)cc1)N1CCN(c2ccccc2)CC1 (centres undefined),-10.9,-7.6,30.9*,-27.1
COc1ccc(-c2cc(C(F)(F)F)c3c(=O)n(-c4ccccc4)[nH]c3n2)cc1,-19.2,12.5,33.4*,1.6
CC1CN(c2cc(-c3ccccc3)c3ccccc3n2)CC(C)O1 (centres undefined),-8.3,13.2,25.0,-41.4
Cc1ccc2c(c1)c1c3n2CCN(C(=O)C2CC2)C3CCC1 (centres undefined),-7.0,8.8,25.6,-24.3
CCOc1cc(CNC2CCCC2)cc(Cl)c1OCc1ccc(F)cc1,-17.2,4.6,18.0,-34.7
O=C(N/N=C1/C(=O)c2cccc3cccc1c23)c1ccc(Cl)cc1,-23.2,37.3*,11.1,-45.0
Cc1ccc(O)c(-c2cc(C(=O)NCc3ccncc3)[nH]n2)c1,-0.2,6.0,-2.3,-18.9
Cc1ccc(S(=O)(=O)NCCC(=O)Nc2ccc(C)cc2C(=O)c2ccccc2)cc1,-1.7,.,.,-28.5
OCCNCc1cc(Br)ccc1OCc1ccccc1,-4.4,.,.,-5.2
CCc1cc2c(=O)n(Cc3ccco3)c(SCc3c(C)noc3C)nc2s1,-3.4,-4.5,32.5*,-49.2
Cc1cc(NCCCO)n2c(nc3ccccc32)c1C#N,-4.2,.,.,-30.1
c1ccc2c(c1)c1ccccc1n1c(-c3ccc4c(c3)OCO4)nnc21,-24.0,16.1,42.6*,-28.9
Cc1ccc(S(=O)(=O)C2(C(=O)N3CCCCC3C)CC2)cc1 (centres undefined),6.0,-3.1,23.0,-56.0
CC(=O)c1cccc(-n2nnnc2SCC(=O)Nc2cccc(NC(=O)c3ccco3)c2)c1,-21.1,-0.5,1.6,-39.2
COc1c(F)c(F)c(C(=O)Nc2ccc(N3CCN(C(C)=O)CC3)c(Cl)c2)c(F)c1F,-5.5,-2.8,9.3,-9.0
O=C(O)CCC(=O)N1CCN(c2nc(-c3ccccc3Cl)c3cc(Br)ccc3n2)CC1,-15.9,16.8,7.8,99.2*
CCCn1c(NC(=O)c2ccc(C)cc2)nc2ccccc21,-12.2,-7.8,0.0,-41.6
CCOc1ccc(Cl)cc1S(=O)(=O)n1cnc2cc(C)c(C)cc21,0.2,-9.6,39.7*,-54.9
CCOc1ccc(OCC)c(NC(=O)CN2CCN(c3cccc(C)c3)C(C)C2)c1 (centres undefined),-16.5,1.5,30.2*,2.7
SMILES,Yeast lifespan up,PostGolgi yeast,PostGolgi ctrl,BB579 growth dn
O=C(c1ccc(Cl)cc1Cl)c1ncc(C(F)(F)F)cc1Cl,-12.0,3.3,13.4,-29.3
CCn1c(=O)c(C(=O)Nc2nc3ccccc3[nH]2)c(O)c2ccccc21,7.0,104.1*,98.2*,67.3*
CCOc1cc2c(cc1C(C)(C)C)NC(=O)CS2,-4.2,2.4,34.6*,-37.5
O=C(COC(=O)CC12CC3CC(CC(C3)C1)C2)Nc1ncc(Cl)cc1Cl,31.4,-3.5,37.0*,-30.9
Cc1onc(-c2ccccc2Cl)c1C(=O)Nc1cccc2cccnc12,-5.7,-0.3,33.4*,-23.6
CCCN1C2=NCCCN2c2ccccc21,-9.5,6.2,38.5*,3.1
c1ccc(-c2ccc(-n3ccnc3)cc2)cc1,-13.5,7.8,20.1,-33.1
CCCSc1ncc(Cl)c(C(=O)Nc2ccc(S(=O)(=O)N3CC(C)OC(C)C3)cc2)n1 (centres undefined),-17.3,38.5*,20.6,-17.8
O=C(Nc1ccc(F)cc1)N(CCCN1CCOCC1)Cc1cc2cc3c(cc2[nH]c1=O)OCO3,-5.6,8.2,2.0,-36.8
COc1cc(CNCCN2CCOCC2)ccc1OCc1cccc(Cl)c1,-15.3,9.0,1.2,52.5*
Cc1ccc(CNC(=O)CN(C)S(=O)(=O)c2cccc3cccnc23)cc1,2.8,-7.3,3.8,-56.2
CCCNS(=O)(=O)c1ccc(OCC(=O)N2CCC(C(=O)OCC)CC2)cc1,-6.0,-6.8,31.3*,-50.0
CC(C)Cn1c(CN(C)Cc2ccccc2)nc2c1c(=O)n(C)c(=O)n2C,2.5,0.8,5.0,14.7
c1ccc(C(c2c[nH]c3ccccc23)c2c[nH]c3ccccc23)nc1,-10.2,-5.1,7.8,-53.0
Cn1c(N)c(C(=O)c2ccc(Cl)cc2)c(=O)n(C)c1=O,-4.2,.,.,-10.9
Cc1ccc(-c2[nH]c3ccccc3c2C(C[N+](=O)[O-])c2ccco2)cc1 (centres undefined),-7.8,3.2,30.2*,-0.9
CCOC(=O)c1ccccc1NS(=O)(=O)c1ccccc1,-7.4,-2.9,36.5*,-38.8
CC1CCN(c2cc(N)c(Cl)cc2[N+](=O)[O-])CC1,-5.5,-6.4,38.1*,-1.7
O=C(CC(=O)c1ccccc1O)c1ccc(F)cc1,-18.4,8.0,57.9*,53.3*
Cc1ccc(C)c2c1[nH]c1ccc([N+](=O)[O-])cc12,-13.3,9.2,54.3*,23.7
Cn1c(NCc2cccc(Br)c2)nc2ccccc21,-10.1,4.5,12.2,-22.5
C=CCNC(=S)Nc1nc2c(cc1C(=O)OCC)CCCC2,1.9,.,.,-39.2
CCOC(=O)N1CCC(Nc2c(NCCCN(CC)CC)c(=O)c2=O)CC1,-4.4,-7.7,1.9,20.0
CN(Cc1ccccc1)c1ccc(C(=O)O)cc1[N+](=O)[O-],-1.5,.,.,-24.0
CN(C(=O)COC(=O)CCc1c[nH]c2ccccc12)C(c1ccccc1)c1ccccc1,8.6,.,.,-10.8
SMILES,Yeast lifespan up,PostGolgi yeast,PostGolgi ctrl,BB579 growth dn
c1ccc(CN2CCN(CCCNc3ccc4nnc(-c5ccccc5)n4n3)CC2)cc1,-1.2,-3.5,-2.6,-4.6
COc1ccccc1NC(=O)c1nn(C)cc1Br,-24.2,-5.7,35.7*,-41.8
Cc1ccc(-n2ncc3c(NCc4ccccn4)ncnc32)c(C)c1,-14.6,2.6,13.0,-22.1
CCCN(CCC)S(=O)(=O)c1ccc(C(=O)NNc2nc(-c3ccccc3)c3cc(Br)ccc3n2)cc1,-0.7,.,.,-54.4
COCC(C)n1c(C)cc(C(=O)COC(=O)c2nc3nc(C)cc(C)n3n2)c1C (centres undefined),-14.6,8.1,33.0*,-30.2
Cc1ccc(O)c(-c2cc(-c3ccccc3F)[nH]n2)c1,-9.3,16.6,66.6*,-47.4
Cc1ccccc1C(=O)NNC(=S)NC(=O)COc1ccccc1,11.5,19.1,24.6,70.3*
COc1cc(C(=O)Nc2cccc3cccnc23)cc(OC)c1OC,-14.7,31.8*,4.7,-8.5
Cc1cc(C)c(NC(=O)C(C)c2cccc(C(=O)c3ccccc3)c2)c(C)c1 (centres undefined),-11.0,14.3,4.5,-9.2
COc1ccc(N/N=C(\C#N)C(N)=O)cc1,6.8,.,.,58.5*
O=C(Nc1ccc(Cl)cc1)N(Cc1cccs1)Cc1cccs1,-2.7,1.5,34.8*,-87.1
COc1ccc(C(NC=O)c2cc(OC)c(OC)cc2Br)cc1OC (centres undefined),-2.2,.,.,-10.0
Cc1cc(C)cc(C(=O)O/N=C(\N)c2ccc(Br)cc2)c1,-7.5,8.5,30.0*,-40.8

# Screens (PubChem)
